# Experimental data as given in ChEMBL document CHEMBL1649330, “Multicenter study for defining the breakpoint for rifampin resistance in Neisseria meningitidis by rpoB sequencing” (2010).
# What was measured:
# Type in all cases: functional
# Neisseria meningitidis [1] = experiment: Antimicrobial activity against Neisseria meningitidis harboring rpoB10 H552R mutant allele by Etest
# In short: (§1)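 Rifampin MIC by Etest on meningococcal clinical isolates collected by the participating national laboratories, with MIC read in mg/liter. The rpoB gene of each isolate was sequenced and assigned to an allele. Isolates were serogrouped by agglutination with serogroup-specific antisera.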
# Neisseria meningitidis [2] = experiment: Antimicrobial activity against Neisseria meningitidis harboring rpoB11 H552N mutant allele by Etest; in short: as §1
# Neisseria meningitidis [3] = experiment: Antimicrobial activity against Neisseria meningitidis harboring rpoB12 H552L mutant allele by Etest; in short: as §1
# Neisseria meningitidis [4] = experiment: Antimicrobial activity against Neisseria meningitidis harboring rpoB13 H552Y mutant allele by Etest; in short: as §1
# Neisseria meningitidis [5] = experiment: Antimicrobial activity against Neisseria meningitidis harboring rpoB14 S548F mutant allele by Etest; in short: as §1
# Neisseria meningitidis [6] = experiment: Antimicrobial activity against Neisseria meningitidis harboring rpoB15 H552N mutant allele by Etest; in short: as §1
# Neisseria meningitidis [7] = experiment: Antimicrobial activity against Neisseria meningitidis harboring rpoB16 H552Y mutant allele by Etest; in short: as §1
# Neisseria meningitidis [8] = experiment: Antimicrobial activity against Neisseria meningitidis harboring rpoB17 H552Y mutant allele by Etest; in short: as §1
# Neisseria meningitidis [9] = experiment: Antimicrobial activity against Neisseria meningitidis harboring rpoB19 S557F mutant allele by Etest; in short: as §1
# Neisseria meningitidis [10] = experiment: Antimicrobial activity against Neisseria meningitidis harboring rpoB20 H552Y mutant allele by Etest; in short: as §1
# Neisseria meningitidis [11] = experiment: Antimicrobial activity against Neisseria meningitidis harboring rpoB23 S548F mutant allele by Etest; in short: as §1
# Neisseria meningitidis [12] = experiment: Antimicrobial activity against Neisseria meningitidis harboring rpoB26 D542N and S557F mutant allele by Etest; in short: as §1
# Neisseria meningitidis [13] = experiment: Antimicrobial activity against Neisseria meningitidis harboring rpoB32 H552Y mutant allele by Etest; in short: as §1
# Neisseria meningitidis [14] = experiment: Antimicrobial activity against Neisseria meningitidis harboring rpoB36 H552N mutant allele by Etest; in short: as §1
# Neisseria meningitidis [15] = experiment: Antimicrobial activity against Neisseria meningitidis harboring rpoB37 G560S mutant allele by Etest; in short: as §1
# Neisseria meningitidis [16] = experiment: Antimicrobial activity against Neisseria meningitidis harboring rpoB39 D542V mutant allele by Etest; in short: as §1
# Neisseria meningitidis [17] = experiment: Antimicrobial activity against Neisseria meningitidis harboring rpoB44 H552Y mutant allele by Etest; in short: as §1
# Neisseria meningitidis [18] = experiment: Antimicrobial activity against Neisseria meningitidis harboring rpoB45 D542V mutant allele by Etest; in short: as §1
# Neisseria meningitidis [19] = experiment: Antimicrobial activity against Neisseria meningitidis harboring rpoB46 H552N mutant allele by Etest; in short: as §1
# Neisseria meningitidis [20] = experiment: Antimicrobial activity against Neisseria meningitidis harboring rpoB50 S557F mutant allele by Etest; in short: as §1
# Neisseria meningitidis [21] = experiment: Antimicrobial activity against Neisseria meningitidis harboring rpoB51 H552Y mutant allele by Etest; in short: as §1
# Neisseria meningitidis [22] = experiment: Antimicrobial activity against Neisseria meningitidis harboring rpoB53 G560S mutant allele by Etest; in short: as §1
# Neisseria meningitidis [23] = experiment: Antimicrobial activity against Neisseria meningitidis harboring rpoB57 D542N mutant allele by Etest; in short: as §1
# Neisseria meningitidis [24] = experiment: Antimicrobial activity against Neisseria meningitidis expressing wild type rpoB1 allele by Etest
# In short: (§2)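 Rifampin MIC by Etest on meningococcal isolates from participating national laboratories, with rpoB sequenced for each isolate. Values are geometric means of MICs over all isolates carrying a given allele that lacks alterations at S548, H552 and S557 and lacks D542V. Only alleles represented by at least five isolates were reported.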
# Neisseria meningitidis [25] = experiment: Antimicrobial activity against Neisseria meningitidis expressing wild type rpoB2 allele by Etest; in short: as §2
# Neisseria meningitidis [26] = experiment: Antimicrobial activity against Neisseria meningitidis expressing wild type rpoB4 allele by Etest; in short: as §2
# Neisseria meningitidis [27] = experiment: Antimicrobial activity against Neisseria meningitidis expressing wild type rpoB5 allele by Etest; in short: as §2
# Neisseria meningitidis [28] = experiment: Antimicrobial activity against Neisseria meningitidis expressing wild type rpoB9 allele by Etest; in short: as §2
# Neisseria meningitidis [29] = experiment: Antimicrobial activity against Neisseria meningitidis expressing wild type rpoB18 allele by Etest; in short: as §2
# Neisseria meningitidis [30] = experiment: Antimicrobial activity against Neisseria meningitidis expressing wild type rpoB27 allele by Etest; in short: as §2
# Neisseria meningitidis [31] = experiment: Antimicrobial activity against Neisseria meningitidis expressing wild type rpoB28 allele by Etest; in short: as §2
# Neisseria meningitidis [32] = experiment: Antimicrobial activity against Neisseria meningitidis expressing wild type rpoB31 allele by Etest; in short: as §2
# Neisseria meningitidis [33] = experiment: Antimicrobial activity against Neisseria meningitidis expressing wild type rpoB34 allele by Etest; in short: as §2
# Neisseria meningitidis [34] = experiment: Antimicrobial activity against Neisseria meningitidis expressing wild type rpoB40 allele by Etest; in short: as §2
smiles,measurement,setting,value
CO[C@H]1/C=C/O[C@@]2(C)Oc3c(C)c(O)c4c(O)c(c(/C=N/N5CCN(C)CC5)c(O)c4c3C2=O)NC(=O)/C(C)=C\C=C\[C@H](C)[C@H](O)[C@@H](C)[C@@H](O)[C@@H](C)[C@H](OC(C)=O)[C@@H]1C [RIFAMPIN],MIC,Neisseria meningitidis [1],> 32 µg/mL
same,MIC,Neisseria meningitidis [2],> 32 µg/mL
same,MIC,Neisseria meningitidis [3],> 32 µg/mL
same,MIC,Neisseria meningitidis [4],> 32 µg/mL
same,MIC,Neisseria meningitidis [5],> 32 µg/mL
same,MIC,Neisseria meningitidis [6],> 32 µg/mL
same,MIC,Neisseria meningitidis [7],> 32 µg/mL
same,MIC,Neisseria meningitidis [8],> 32 µg/mL
same,MIC,Neisseria meningitidis [9],> 32 µg/mL
same,MIC,Neisseria meningitidis [10],> 32 µg/mL
same,MIC,Neisseria meningitidis [11],> 32 µg/mL
same,MIC,Neisseria meningitidis [12],> 32 µg/mL
same,MIC,Neisseria meningitidis [13],> 32 µg/mL
same,MIC,Neisseria meningitidis [14],8 µg/mL
same,MIC,Neisseria meningitidis [15],8 µg/mL
same,MIC,Neisseria meningitidis [16],> 32 µg/mL
same,MIC,Neisseria meningitidis [17],256 µg/mL
same,MIC,Neisseria meningitidis [18],256 µg/mL
same,MIC,Neisseria meningitidis [19],256 µg/mL
same,MIC,Neisseria meningitidis [20],> 32 µg/mL
same,MIC,Neisseria meningitidis [21],> 32 µg/mL
same,MIC,Neisseria meningitidis [22],0.125 µg/mL
same,MIC,Neisseria meningitidis [23],0.125 µg/mL
same,MIC,Neisseria meningitidis [24],0.225 µg/mL
same,MIC,Neisseria meningitidis [25],0.057 µg/mL
same,MIC,Neisseria meningitidis [26],0.089 µg/mL
same,MIC,Neisseria meningitidis [27],0.061 µg/mL
same,MIC,Neisseria meningitidis [28],0.065 µg/mL
same,MIC,Neisseria meningitidis [29],0.024 µg/mL
same,MIC,Neisseria meningitidis [30],0.15 µg/mL
same,MIC,Neisseria meningitidis [31],0.025 µg/mL
same,MIC,Neisseria meningitidis [32],0.015 µg/mL
same,MIC,Neisseria meningitidis [33],0.029 µg/mL
same,MIC,Neisseria meningitidis [34],0.034 µg/mL
